In ChEMBL document CHEMBL3120065, “Antifungal ether diglycosides from Matayba guianensis Aublet” (Bioorg Med Chem Lett, 2014):
Values after ≈ are worked out from the molar mass of the structure shown.

Tests used:
[1] = Selectivity index, ratio of IC50 for human PBMC to MIC for Candida parapsilosis ATCC 22019
PBMC = assay: Cytotoxicity against human PBMC assessed as cell viability after 72 hrs by MTT assay; assay type: cell-based
Summary of the method: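 Normal proliferating human peripheral blood mononuclear cells exposed to compound for 72 h; viability read by MTT; result given as IC50.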

Candida parapsilosis = assay: Antifungal activity against Candida parapsilosis ATCC 22019 assessed as growth inhibition by microdliution method; assay type: functional; settings: Lodderomyces parapsilosis
Plasmodium falciparum = assay: Antiplasmodial activity against Plasmodium falciparum assessed as growth inhibition; assay type: functional, organism-based

Structure (SMILES)	Selectivity Index [1]	IC50 (PBMC) [µM]	MIC (Candida parapsilosis) [µM]	IC50 (Plasmodium falciparum) [µg/mL]
CCCCCCCCCCCCCCCCO[C@@H]1O[C@H](CO)[C@@H](O)[C@H](O)[C@H]1O[C@@H]1O[C@@H](C)[C@H](OC(C)=O)[C@@H](OC(C)=O)[C@H]1O	12.5	> 39.4	3.15	
OC(Cn1cncn1)(Cn1cncn1)c1ccc(F)cc1F [FLUCONAZOLE]		> 16.3	0.2	
CCCCCCCCCCCCCCCCO[C@@H]1O[C@H](COC(=O)CCCCCCCCCCCCCCC)[C@@H](O)[C@H](O)[C@H]1O[C@@H]1O[C@@H](C)[C@H](OC(C)=O)[C@@H](OC(C)=O)[C@H]1OC(C)=O				4.7 (≈ 5.14 µM)
CCCCCCCCCCCCCCCCO[C@@H]1O[C@H](CO)[C@@H](O)[C@H](O)[C@H]1O[C@@H]1O[C@@H](C)[C@H](OC(C)=O)[C@@H](O)[C@H]1OC(C)=O		> 39.4	6.31	
CCCCCCCCCCCCCCCCO[C@@H]1O[C@H](COC(C)=O)[C@@H](O)[C@H](OC(C)=O)[C@H]1O[C@@H]1O[C@@H](C)[C@H](OC(C)=O)[C@@H](OC(C)=O)[C@H]1OC(C)=O				13 (≈ 17.1 µM)
C[C@@H]1[C@H](O)[C@@H](C)/C=C/C=C/C=C/C=C/C=C/C=C/C=C/[C@H](O[C@@H]2O[C@H](C)[C@@H](O)[C@H](N)[C@@H]2O)C[C@@H]2O[C@](O)(C[C@@H](O)C[C@@H](O)[C@H](O)CC[C@@H](O)C[C@@H](O)CC(=O)O[C@H]1C)C[C@H](O)[C@H]2C(=O)O [AMPHOTERICIN B]		> 5.41	4.33	
COc1cccc2c1C(=O)c1c(O)c3c(c(O)c1C2=O)C[C@@](O)(C(=O)CO)C[C@@H]3O[C@H]1C[C@H](N)[C@H](O)[C@H](C)O1 [DOXORUBICIN]		1.7		
CCC(C)n1ncn(-c2ccc(N3CCN(c4ccc(OCC5COC(Cn6cncn6)(c6ccc(Cl)cc6Cl)O5)cc4)CC3)cc2)c1=O (stereo not drawn) [ITRACONAZOLE]		1.53	0.71	
CCCCCCCCCCCCCCCCO[C@@H]1O[C@H](COC(C)=O)[C@@H](O)[C@H](O)[C@H]1O[C@@H]1O[C@@H](C)[C@H](OC(C)=O)[C@@H](OC(C)=O)[C@H]1OC(C)=O				15.7 (≈ 21.8 µM)
CCCCCCCCCCCCCCCCO[C@@H]1O[C@H](COC(C)=O)[C@@H](OC(C)=O)[C@H](O)[C@H]1O[C@@H]1O[C@@H](C)[C@H](OC(C)=O)[C@@H](OC(C)=O)[C@H]1OC(C)=O				7.1 (≈ 9.33 µM)
CCCCCCCCCCCCCCCCO[C@@H]1O[C@H](CO)[C@@H](O)[C@H](O)[C@H]1O[C@@H]1O[C@@H](C)[C@H](OC(C)=O)[C@@H](OC(C)=O)[C@H]1OC(C)=O		25.4	189	
